The source made the active and inactive calls. The calls are words filed in the database; no cut-off is given here.
Columns and labels:
Trypanosoma cruzi [1] = test: Antitrypanosomal activity against Trypanosoma cruzi MHOM/Pe/2011/Arequipa;DTU 5 bloodstream trypomastigotes infected in BALB/c mouse assessed as reduction in serum Ig-G level in chronic phase at 20 mg/kg/day, po administered for 5 consecutive days starting from day 70 post infection measured at day 76 post infection by ELISA; format: functional, organism-based
Summary of the method: (§1)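 Sera came from infected BALB/c mice (three per group) dosed orally at 20 mg/kg/day for 5 days. Sampling points: 2 days after treatment, the day before immunosuppression (acute only) and necropsy day. Anti-T. cruzi IgG was measured by indirect ELISA using parasite Fe-SOD as antigen, read as OD at 492 nm.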

Trypanosoma cruzi [2] = test: Antitrypanosomal activity against Trypanosoma cruzi MHOM/Pe/2011/Arequipa;DTU 5 amastigote forms measured after 72 hrs by Giemsa staining based assay; format: functional, organism-based; conditions: MHOM/Pe/2011/Arequipa;DTU 5, 72 h
Summary of the method: (§2)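 Vero cells (1 × 10^4/well, on coverslips) left to adhere 24 h at 37 °C, 5% CO2, then infected with trypomastigotes at MOI 10:1 for 24 h. Free parasites were removed by three PBS washes. Compounds at 3.1, 6.25, 12.5, 25 and 50 µM were incubated 72 h, and amastigotes were counted after Giemsa staining. Triplicates, two separate experiments; IC50 by nonlinear regression.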

Trypanosoma cruzi [3] = test: Antitrypanosomal activity against Trypanosoma cruzi IRHOD/CO/2008/SN3;DTU 1 amastigote forms measured after 72 hrs by Giemsa staining based assay; format: functional, organism-based; conditions: IRHOD/CO/2008/SN3;DTU 1, 72 h; summary of the method: as §2
[4] = Genotoxicity in Salmonella typhimurium TA1535 harboring pSK1002 assessed as survival at 0.125 mg/ml in absence of Sprague-Dawley rat liver S9 fraction metabolic activation by SOS/umu assay relative to control; format: toxicity; conditions: salmonella enterica subsp. enterica serovar typhimurium, read-out: Survival
Summary of the method: (§3)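 Survival of S. typhimurium TA1535/pSK1002 exposed to a range of compound concentrations with or without S9 mix in 96-well format. Survival percentage measured as the cytotoxicity arm of the SOS/umu test. Concentrations with survival ≥80% are counted as non-cytotoxic.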

[5] = Genotoxicity in Salmonella typhimurium TA1535 harboring pSK1002 assessed as survival at 0.063 mg/ml in presence of Sprague-Dawley rat liver S9 fraction metabolic activation by SOS/umu assay relative to control; format: toxicity, subcellular; conditions: salmonella enterica subsp. enterica serovar typhimurium, read-out: Survival; summary of the method: as §3
[6] = Genotoxicity in Salmonella typhimurium TA1535 harboring pSK1002 assessed as survival at 0.008 mg/ml in presence of Sprague-Dawley rat liver S9 fraction metabolic activation by SOS/umu assay relative to control; format: toxicity, subcellular; conditions: salmonella enterica subsp. enterica serovar typhimurium, read-out: Survival; summary of the method: as §3
[7] = Genotoxicity in Salmonella typhimurium TA1535 harboring pSK1002 assessed as umu gene induction at 0.125 mg/ml in presence of Sprague-Dawley rat liver S9 fraction metabolic activation by SOS/umu assay relative to control; format: toxicity, subcellular; conditions: salmonella enterica subsp. enterica serovar typhimurium, read-out: FC
Summary of the method: (§4)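 umu induction in S. typhimurium TA1535/pSK1002, with or without S9 mix, in 96-well format. β-galactosidase read colorimetrically with ONPG substrate. Output given as relative units and induction factor (IF). The run is valid if positive controls reach IF ≥2. A compound counts as genotoxic at IF ≥2 at a concentration giving ≥80% bacterial survival.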

[8] = Genotoxicity in Salmonella typhimurium TA1535 harboring pSK1002 assessed as umu gene induction at 0.063 mg/ml in presence of Sprague-Dawley rat liver S9 fraction metabolic activation by SOS/umu assay relative to control; format: toxicity, subcellular; conditions: salmonella enterica subsp. enterica serovar typhimurium, read-out: FC; summary of the method: as §4
[9] = Genotoxicity in Salmonella typhimurium TA1535 harboring pSK1002 assessed as umu gene induction at 0.016 mg/ml in presence of Sprague-Dawley rat liver S9 fraction metabolic activation by SOS/umu assay relative to control; format: toxicity, subcellular; conditions: salmonella enterica subsp. enterica serovar typhimurium, read-out: FC; summary of the method: as §4
[10] = Genotoxicity in Salmonella typhimurium TA1535 harboring pSK1002 assessed as umu gene induction at 0.002 mg/ml in presence of Sprague-Dawley rat liver S9 fraction metabolic activation by SOS/umu assay relative to control; format: toxicity, subcellular; conditions: salmonella enterica subsp. enterica serovar typhimurium, read-out: FC; summary of the method: as §4
Trypanosoma cruzi [11] = test: Antitrypanosomal activity against Trypanosoma cruzi MHOM/Pe/2011/Arequipa;DTU 5 bloodstream trypomastigote infected in BALB/c mouse assessed as parasite-free muscle in chronic phase at 20 mg/kg/day, po administered for 5 consecutive days starting from day 70 post infection followed by cyclophosphamide induced immunosuppression on day 80 post infection measured after day 100 post infection by PCR method relative to control; format: functional
Summary of the method: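 Female BALB/c mice (10–12 weeks, three per group) were infected i.p. with 5 × 10^5 Arequipa bloodstream trypomastigotes. Dosing was oral, 20 mg/kg/day for 5 days, as a suspension in 5% DMSO/0.5% HPMC. Cyclophosphamide 200 mg/kg i.p. was given at day 80 pi. At necropsy (day 100) tissues were tested by PCR on the splice leader region (primers TC/TC1, 300 bp). Scored as x/3 mice positive.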

[12] = (§5) Toxicity in BALB/c mouse infected with Trypanosoma cruzi MHOM/Pe/2011/Arequipa;DTU 5 bloodstream trypomastigote assessed as decrease in serum creatine kinase muscle to brain ratio level in acute phase at 20 mg/kg/day, po administered for 5 consecutive days starting from day 8 post infection and measured on day 100 post infection by biochemical analysis relative to control; format: organism-based; set-up: scale not given: the % may be the effect or the level left; conditions: in vivo
Summary of the method: (§6)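 Female BALB/c mice (10–12 weeks, 14–20 g; groups of three) were infected i.p. with 5 × 10^5 Arequipa bloodstream trypomastigotes. Dosing was oral at 20 mg/kg/day for 5 days, from day 8 pi (acute) or day 70 pi (chronic), as a 2 mg/ml suspension in 5% DMSO/0.5% HPMC; controls received vehicle. Cyclophosphamide 200 mg/kg i.p. was given at day 80 pi. Serum was collected 2 days post-treatment and at necropsy by cardiac puncture and compared with infected untreated controls.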

[13] = as §5, with “change” for “decrease”, “total bilirubin” for “creatine kinase muscle to brain ratio”; format: organism-based; conditions: in vivo; summary of the method: as §6
[14] = as §5, with “alkaline phosphatase” for “creatine kinase muscle to brain ratio”; format: organism-based; set-up: scale not given: the % may be the effect or the level left; conditions: in vivo; summary of the method: as §6
[15] = (§7) Toxicity in BALB/c mouse infected with Trypanosoma cruzi MHOM/Pe/2011/Arequipa;DTU 5 bloodstream trypomastigote assessed as decrease in serum urea level in chronic phase at 20 mg/kg/day, po administered for 5 consecutive days starting from day 70 post infection measured on day 100 post infection relative to control; format: organism-based; set-up: scale not given: the % may be the effect or the level left; conditions: in vivo; summary of the method: as §6
Trypanosoma cruzi [16] = test: Antitrypanosomal activity against Trypanosoma cruzi MHOM/Pe/2011/Arequipa;DTU 5 bloodstream trypomastigotes infected in BALB/c mouse assessed as reduction in serum Ig-G level in acute phase at 20 mg/kg/day, po administered for 5 consecutive days starting from day 8 post infection followed by cyclophosphamide induced immunosuppression on day 80 post infection and measured at day 100 post infection by ELISA; format: functional, organism-based; summary of the method: as §1
[17] = as §7, with “trypomastigotes” for “trypomastigote”, “alkaline phosphatase” for “urea”; format: organism-based; set-up: scale not given: the % may be the effect or the level left; conditions: in vivo; summary of the method: as §6
Trypanosoma cruzi [18] = test: Trypanocidal activity against Trypanosoma cruzi trypomastigote form infected in African green monkey Vero cells assessed as ratio of infected cells at 50 uM measured after 72 hrs by Giemsa staining based assay relative to control; format: functional
Summary of the method: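 Vero cells (1 × 10^4/well, on coverslips) were infected with trypomastigotes at MOI 10:1 for 24 h and washed three times with PBS. They were treated at 3.1, 6.25, 12.5, 25 and 50 µM for 72 h at 37 °C in 5% CO2. Infected cells were counted after Giemsa staining. Triplicates, two separate determinations.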

[19] = as §7, with “change” for “decrease”, “aspartate aminotransferase” for “urea”; format: organism-based; conditions: in vivo; summary of the method: as §6

SMILES	Activity (Trypanosoma cruzi [1])	IC50 (Trypanosoma cruzi [2]) [µM]	IC50 (Trypanosoma cruzi [3]) [µM]	viability at 0.125 mg/ml [4] [%]	viability at 0.063 mg/ml [5] [%]	viability at 0.008 mg/ml [6] [%]	fold induction at 0.125 mg/ml [7]	fold induction at 0.063 mg/ml [8]	fold induction at 0.016 mg/ml [9]	fold induction at 0.002 mg/ml [10]	Activity (Trypanosoma cruzi [11]) [%]	Activity [12]	Activity [13] [%]	Activity [14]	Activity [15]	Activity (Trypanosoma cruzi [16])	Activity [17]	Ratio (Trypanosoma cruzi [18]) [%]	Activity [19] [%]
O=C(CCN1CCN(c2ccc(Cl)cc2)CC1)c1ccc(O)cc1	Active	5.1	4.5	198	86.7	109	0.84	0.87	0.84	0.74	63	<= 20%	> 10	<= 10%	<= 10%	Active	–	–	–
O=C(Cn1ccnc1[N+](=O)[O-])NCc1ccccc1 [BENZNIDAZOLE]	Active	3	4.4	–	–	–	–	–	–	–	38	–	> 10	–	<= 30%	Active	<= 10%	18	> 10
O=C(CCN1CCN(c2ccc(C(F)(F)F)cc2)CC1)c1ccc(O)cc1	Active	6.2	6.6	122	92.9	104	0.63	0.85	0.79	0.89	50	<= 30%	–	<= 30%	–	Active	<= 30%	7	> 10
